Test results as given in ChEMBL document CHEMBL3751740, “New MKLP-2 inhibitors in the paprotrain series: Design, synthesis and biological evaluations” (Bioorg Med Chem, 2016).
Calls of active or inactive are those of the source. The rule behind the calls is not given here.

Tests used:
[1] = system: MDA-MB-231; assay: Growth inhibition of human MDA-MB-231 cells incubated for 4 days by WST-1 assay; type: functional; conditions: MDA-MB-231, 96 h
Method in brief: (§1)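 Cells were kept at 37 °C under 5% CO2 and plated on day 0 at 500–5000 cells/well. On day 1 they received ten concentrations from 0.0025 to 50 µM (final), in triplicate. On day 4 WST-1 was added, followed by 30 min–4 h incubation and absorbance at 450 nm. GI50 is the concentration killing 50% of cells.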

[2] = Growth inhibition of human HCT116 cells incubated for 4 days by WST-1 assay; type: functional; conditions: HCT-116, 96 h; method in brief: as §1
[3] = Growth inhibition of human PK59 cells incubated for 4 days by WST-1 assay; type: functional; conditions: PK-59, 96 h; method in brief: as §1
[4] = system: NCI-H460; assay: Growth inhibition of human NCI-H460 cells incubated for 4 days by WST-1 assay; type: functional; conditions: NCI-H460, 96 h; method in brief: as §1
[5] = species: Ovis aries; assay: Induction of sheep brain microtubule disassembly by UV spectrophotometric analysis
Method in brief: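 Sheep brain tubulin, purified by two assembly/disassembly cycles and held in MES buffer with GTP at pH 6.6, was polymerized at 37 °C for 10 min. Compound was then added to the MTs at 0 °C and depolymerization was followed over the next few minutes by turbidity at 350 nm.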

[6] = Growth inhibition of human MIAPaCa2 cells incubated for 4 days by WST-1 assay; type: functional; conditions: MIA PaCa-2, 96 h; method in brief: as §1
[7] = system: A549; assay: Growth inhibition of human A549 cells incubated for 4 days by WST-1 assay; type: functional; conditions: A549, 96 h; method in brief: as §1
[8] = system: HT-29; assay: Growth inhibition of human HT-29 cells incubated for 4 days by WST-1 assay; type: functional; conditions: HT-29, 96 h; method in brief: as §1
[9] = system: KB; assay: Growth inhibition of human KB cells at 10 uM after 72 hrs by MTS assay; type: functional; conditions: read-out: GI
Method in brief: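 KB cells were grown in DMEM with 25 mM glucose and 10% FCS at 37 °C, 5% CO2, and seeded at 500 cells/well. 24 h later, compound in DMSO (1% final) was added at 10 µM or 1 µM for 72 h; controls received DMSO alone. Runs were in duplicate. Viable cells were read with MTS at 490 nm.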

[10] = system: HepG2; assay: Growth inhibition of human HepG2 cells incubated for 4 days by WST-1 assay; type: functional; conditions: HepG2, 96 h; method in brief: as §1
[11] = species: Ovis aries; assay: Inhibition of sheep brain tubulin polymerization by UV spectrophotometric analysis; conditions: concentration not given here
Method in brief: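 Tubulin purified from sheep brain by two assembly/disassembly cycles, about 2–3 mg/mL in 0.1 M MES, 0.5 mM MgCl2, 1 mM EGTA, 1 mM GTP, pH 6.6. Compound in DMSO added at 0 °C, then moved to a 37 °C thermostated cell. Assembly followed by turbidity at 350 nm for a few min.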

[12] = system: MCF7; assay: Growth inhibition of human MCF7 cells incubated for 4 days by WST-1 assay; type: functional; conditions: MCF7, 96 h; method in brief: as §1
[13] = system: K562; assay: Growth inhibition of human K562 cells incubated for 4 days by WST-1 assay; type: functional; conditions: K562, 96 h; method in brief: as §1

## N#C/C(=C\c1cccnc1)c1c[nH]c2ccccc12
[1]
  GI50: > 50 µM
[2]
  GI50: > 50 µM
[3]
  GI50: > 50 µM
[4]
  GI50: > 50 µM
  IC25: 18.5 µM
[5]
  Activity: inactive
[6]
  GI50: > 50 µM
[7]
  GI50: > 50 µM
[8]
  GI50: > 50 µM
  IC25: 7.5 µM
[9]
  inhibition of growth at 10 µM: 27%
[10]
  GI50: > 50 µM
[11]
  inhibition: 11%
[12]
  GI50: > 50 µM
  IC25: 28.6 µM
[13]
  GI50: 21.6 µM
